Source: ChEMBL document CHEMBL4033800, “Further Developments of the Phenyl-Pyrrolyl Pentane Series of Nonsteroidal Vitamin D Receptor Modulators as Anticancer Agents” (J Med Chem, 2018)
Calls of active or inactive are those of the source. The calls are words filed in the database; no cut-off is given here.

Legend:
MCF7 [1] = test: Induction of apoptosis in human MCF7 cells assessed as late apoptotic cells at 1 uM after 24 hrs by Annexin V-FITC/propidium iodide-staining based flow cytometry (reference value: 0.062%); type: functional
MCF7 [2] = test: Induction of cell cycle arrest in human MCF7 cells assessed as accumulation at S phase at 1 uM after 24 hrs by propidium iodide-staining based flow cytometry (reference value: 31.55%); type: functional
MCF7 [3] = test: Induction of cell cycle arrest in human MCF7 cells assessed as accumulation at G0/G1 phase at 1 uM after 24 hrs by propidium iodide-staining based flow cytometry (reference value: 56.03%); type: functional
Mus musculus [4] = test: Hypercalcemic effect in ICR mouse at 0.5 ug/kg, ip administered for 7 days measured on day 8 post-dose by MTB-based assay relative to control; type: ADME, organism-based; conditions: in vivo, 0.0005 mg/kg, 168 h
How it was run: (§1)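 Mice were dosed i.p. over a 7-day period and serum calcium was then measured. Each dose level was compared with a vehicle-treated control group (saline cited as the comparator). Data are mean ± SEM, n = 6 per group. Significance versus vehicle was reported at p < 0.05, 0.01 and 0.001.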

[5] = Drug uptake in human MCF7 cells at 1 uM after 30 mins by HPLC analysis; type: ADME, cell-based; conditions: mcf7, 0.5 h
How it was run: (§2)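 MCF7 cells were given 1 µM compound in medium with 10% FBS for 10 or 30 min. Cells and medium were extracted separately with chloroform/methanol (3:1, v/v) and analysed by HPLC. Mean ± SEM, n = 3.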

MCF7 [6] = test: Induction of apoptosis in human MCF7 cells assessed as viable cells at 1 uM after 24 hrs by Annexin V-FITC/propidium iodide-staining based flow cytometry (reference value: 98.2%); type: functional; conditions: MCF7, 24 h, read-out: Activity
[7] = Drug uptake in human MCF7 cells at 1 uM after 10 mins by HPLC analysis; type: ADME, cell-based; conditions: mcf7, 10 min; how it was run: as §2
MCF7 [8] = test: Induction of apoptosis in human MCF7 cells assessed as early apoptotic cells at 1 uM after 24 hrs by Annexin V-FITC/propidium iodide-staining based flow cytometry (reference value: 1.74%); type: functional
[9] = Half life in iv dosed Sprague-Dawley rat; type: ADME, organism-based; conditions: in vivo
MCF7 [10] = test: Induction of apoptosis in human MCF7 cells assessed as necrotic cells at 1 uM after 24 hrs by Annexin V-FITC/propidium iodide-staining based flow cytometry (reference value: 0.031%); type: functional
[11] = Drug metabolism in human MCF7 cells at 1 uM after 24 hrs by HPLC analysis; type: ADME, cell-based; conditions: read-out: Drug metabolism
How it was run: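 MCF7 cells were incubated 24 h with 1 µM compound, alongside a medium-only incubation without cells. Mixtures were extracted with chloroform/methanol (3:1, v/v) and quantified by HPLC. Mean ± SEM, n = 3.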

Mus musculus [12] = test: Hypercalcemic effect in ICR mouse assessed as serum calcium levels at 5 ug/kg, ip administered for 7 days measured on day 8 post-dose by MTB-based assay (reference value: 7.05 mg/dl); type: ADME, organism-based; conditions: in vivo, 0.005 mg/kg, 168 h; how it was run: as §1
MCF7 [13] = test: Induction of cell cycle arrest in human MCF7 cells assessed as accumulation at G2/M phase at 1 uM after 24 hrs by propidium iodide-staining based flow cytometry (reference value: 12.41%); type: functional
Mus musculus [14] = test: Toxicity in BALB/c nude mouse xenografted with human MCF7 cells assessed as change in body weight at 10 mg/kg, ip administered every other day relative to control; type: organism-based; conditions: in vivo
How it was run: (§3)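 MCF7 cells transplanted orthotopically into the breast of athymic nude mice. Dosing at 10 mg/kg i.p. in vehicle of polyoxyethylated castor oil/ethanol/saline 1:1:18, with vehicle and saline control groups. Body weight, tumor volume and serum calcium followed.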

MCF7 [15] = test: Induction of apoptosis in human MCF7 cells xenografted in BALB/c nude mouse at 10 mg/kg, ip administered every other day by TUNEL assay; type: functional, organism-based
How it was run: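 Apoptosis in MCF7 orthotopic tumor sections from nude mice given 10 mg/kg i.p. was scored by TUNEL staining.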

PC-3 = test: Antiproliferative activity against human PC3 cells after 48 hrs by MTT assay; type: functional, cell-based; conditions: PC-3, 48 h
Caco-2 = test: Antiproliferative activity against human Caco2 cells after 48 hrs by MTT assay; type: functional, cell-based; conditions: Caco-2, 48 h
Vitamin D3 receptor = molecular target: T1, Vitamin D3 receptor (Homo sapiens, UniProt P11473); test: Displacement of fluormone VDR red from human full length VDR after 4 hrs by fluorescence polarization assay
T1 sequence (P11473 whole entry): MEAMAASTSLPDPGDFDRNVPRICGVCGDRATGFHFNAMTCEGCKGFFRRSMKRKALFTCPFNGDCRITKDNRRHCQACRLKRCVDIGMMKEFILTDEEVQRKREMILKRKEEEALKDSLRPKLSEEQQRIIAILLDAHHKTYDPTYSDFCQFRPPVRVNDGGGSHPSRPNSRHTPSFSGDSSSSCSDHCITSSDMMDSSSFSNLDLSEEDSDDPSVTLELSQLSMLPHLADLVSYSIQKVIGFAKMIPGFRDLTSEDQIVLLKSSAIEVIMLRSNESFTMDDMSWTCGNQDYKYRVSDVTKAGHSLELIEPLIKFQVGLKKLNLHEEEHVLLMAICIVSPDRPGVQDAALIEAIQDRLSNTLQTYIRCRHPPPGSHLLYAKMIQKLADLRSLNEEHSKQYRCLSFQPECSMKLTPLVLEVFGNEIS

HepG2 = test: Antiproliferative activity against human HepG2 cells after 48 hrs by MTT assay; type: functional, cell-based; conditions: HepG2, 48 h
MCF7 [16] = test: Antiproliferative activity against human MCF7 cells after 48 hrs by MTT assay; type: functional, cell-based; conditions: MCF7, 48 h
Mus musculus [17] = test: Toxicity in BALB/c nude mouse xenografted with human MCF7 cells assessed increase in serum calcium levels at 10 mg/kg, ip administered every other day relative to control; type: organism-based; conditions: in vivo; how it was run: as §3
Mus musculus [18] = test: Hypercalcemic effect in ICR mouse at 0.5 to 5 mg/kg/day, ip administered for 7 days measured on day 8 post-dose by MTB-based assay relative to control; type: ADME, organism-based; conditions: in vivo, 168 h; how it was run: as §1
Mus musculus [19] = test: Hypercalcemic effect in ICR mouse at 30 mg/kg/day, ip administered for 7 days measured on day 8 post-dose by MTB-based assay relative to control; type: ADME, organism-based; conditions: in vivo, 168 h; how it was run: as §1
L02 = test: Antiproliferative activity against human L02 cells after 48 hrs by MTT assay; type: cell-based; conditions: L02, 48 h
MCF7 [20] = test: Antitumor activity against human MCF7 cells xenografted in BALB/c nude mouse assessed as tumor growth inhibition at 10 mg/kg, ip administered every other day; type: functional, organism-based; how it was run: as §3

## C=C1/C(=C\C=C2/CCC[C@]3(C)[C@@H]([C@H](C)CCCC(C)(C)O)CC[C@@H]23)C[C@@H](O)C[C@@H]1O [CALCITRIOL]
MCF7 [1]
  Activity: 3.44%
MCF7 [2]
  Activity: 23.9%
MCF7 [3]
  Activity: 63.49%
Mus musculus [4]
  Activity: Non-Toxic
[5]
  Drug uptake: 10.4%
MCF7 [6]
  viability at 1 µM: 89.8%
[7]
  Drug uptake: 6.5%
MCF7 [8]
  Activity: 6.59%
[9]
  half-life: 4.27 h
MCF7 [10]
  Activity: 0.15%
[11]
  metabolised at 24 h, 1 µM: 27%
Mus musculus [12]
  Activity: 11.04 mg/dL
MCF7 [13]
  Activity: 12.61%

## CCN(CC)CCNC(=O)c1ccc(C(CC)(CC)c2ccc(OCCC(O)(CC)CC)c(C)c2)n1CC
MCF7 [1]
  Activity: 2.81%
Mus musculus [14]
  Activity: Non-Toxic
MCF7 [15]
  Activity: Active
MCF7 [2]
  Activity: 26.31%
MCF7 [3]
  Activity: 68.92%
PC-3
  IC50: 3350 nM
Caco-2
  IC50: 1630 nM
Vitamin D3 receptor
  IC50: 271 nM
[5]
  Drug uptake: Active
MCF7 [6]
  viability at 1 µM: 89.2%
[7]
  Drug uptake: Active
HepG2
  IC50: 230 nM
MCF7 [16]
  IC50: 550 nM
Mus musculus [17]
  Activity: Non-Toxic
Mus musculus [18]
  Activity: Non-Toxic
MCF7 [8]
  Activity: 7.74%
Mus musculus [19]
  Activity: Toxic
MCF7 [10]
  Activity: 0.24%
MCF7 [13]
  Activity: 4.77%
L02
  IC50: 2290 nM
MCF7 [20]
  TGI: Active
